Consider 65 compounds from PubChem BioAssay AID602408 (Southern Research Specialized Biocontainment Screening …, 2012).

The term IC50 denotes the concentration that inhibits the measured activity by half.

Where “and” joins values, the source holds several entries; their conditions need not be identical. Equal values may be shown once. Calls of active or inactive are those of the source.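 How the source made its calls: active means inhibition of phage lysis above 30%; inactive means the rest.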 A value given as a limit tells only on which side of the number the result lay.

In assay [1] the test system is E. coli UTI89 K1 capsule, phage lysis, A600. The experiment in a line: blocking phage-mediated lysis of K1 E. coli – UTI89 strain, A600 absorbance, round 2, bacterial capsule biogenesis project, confirmation (AID 602408). In short, it runs like this: (§1)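 system = Escherichia coli K1 strain UTI89, whole bacterial cells | compound dosing = 1% DMSO final | technique = OD600 absorbance | incubation = 1.5 h shaking compound pre-incubation, 2 h phage exposure, 37 °C | medium = LB | probe or stimulus = K1F phage, added after compound pre-incubation | repeats = duplicate wells per concentration | evaluation = phage lysis by OD600, pre-phage OD600 for growth effects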

Assay in assay [2]: as above
The note with it: E. coli UTI89 K1 capsule, phage lysis, A600; at 100 µM (top of the series). In short, it runs like this:
as §1

For the compound `O=C(Nc1cc(-c2ccccc2)sc1C(=O)O)c1ccc(Br)o1`, the IC50 in assay [1] was 42.2 µM.

As for `CCCCOc1ccc(-c2cc(NC(=O)c3c(F)cc(F)cc3F)c(C(=O)O)s2)cc1`, in assay [1], the IC50 is 6.39 µM.

As to `O=C(Nc1ccnc(F)c1)c1ccc2ncsc2c1`, in assay [1], the half-maximal inhibitory concentration (IC50) is 4.62 µM.

As to `CC(C)(C)c1ccc(-c2cc(NC(=O)c3cccc(F)c3)c(C(=O)O)s2)cc1`, in assay [1], the IC50 was 9.72 µM.

As to `Cc1ccc(-c2cc(NC(=O)c3cccc(F)c3)c(C(=O)O)s2)cc1`, the IC50 in assay [1] is 44.5 µM.

For `O=C(Nc1ccnc(Br)c1)c1ccc2ncsc2c1`, the IC50 in assay [1] is 4.26 µM.

As to `Cc1ccc(-c2cc(NC(=O)c3c(F)cccc3F)c(C(=O)O)s2)cc1`, the IC50 in assay [1] was 21.3 µM.

Consider `CCCCOc1ccc(-c2cc(NC(=O)c3c(F)cccc3F)c(C(=O)O)s2)cc1`, for which the IC50 in assay [1] is less than 0.78 µM.

On to `CCOc1ccc(-c2cc(NC(=O)c3c(F)cccc3F)c(C(=O)O)s2)cc1`, for which the IC50 in assay [1] was 2.8 µM and 3.73 µM.

In the case of `CC(C)c1ccc(-c2cc(NC(=O)c3c(F)cccc3F)c(C(=O)O)s2)cc1`, the IC50 in assay [1] is 5.88 µM.

For the compound `CCCc1ccc(-c2cc(NC(=O)c3c(F)cccc3F)c(C(=O)O)s2)cc1`, in assay [1], the concentration for half-maximal inhibition (IC50) is 2.63 µM.

Take `CCOc1ccc(-c2cc(NC(=O)c3cccc(F)c3)c(C(=O)O)s2)cc1`: the IC50 in assay [1] is 20.1 µM.

`CCOc1ccc(-c2cc(NC(=O)c3ccc(Br)s3)c(C(=O)O)s2)cc1`: the IC50 in assay [1] was 13.9 µM.

For `COc1cc2sc(NC(=O)c3ccc(Br)s3)nc2cc1F`, in assay [2], the inhibition of phage lysis was -6.05% (inactive).

For `O=C(NC1CCNCC1)c1ccc2ncsc2c1`, the inhibition of phage lysis in assay [2] was -6.19% (inactive).

Take `CC(C)c1ccc(-c2cc(NC(=O)c3ccc(Br)o3)c(C(=O)O)s2)cc1`: in assay [1], the IC50 was 2.81 µM.

As to `CCOc1ccc(-c2cc(NC(=O)c3ccc(OC)c(OC)c3)c(C(=O)O)s2)cc1`, the IC50 in assay [1] is 59.9 µM.

With `O=C(Nc1ccnc(Cl)c1)c1ccc2ncsc2c1`, in assay [1], the concentration for half-maximal inhibition (IC50) is 2.57 µM.

As for `COc1ccc2nc(NC(=O)c3ccc(Br)s3)sc2c1`, the IC50 in assay [1] is 2.33 µM.

Consider `O=C(Nc1cc(-c2ccc(OCCCC(F)(F)F)cc2)sc1C(=O)O)c1cc(Br)c(Br)o1`, for which the concentration for half-maximal inhibition (IC50) in assay [1] was 32.2 µM. Further, in assay [2], the inhibition of phage lysis was 12.2% (inactive).

For the compound `CCCc1ccc(-c2cc(NC(=O)c3cc(Br)c(Br)o3)c(C(=O)O)s2)cc1`, in assay [1], the 50% inhibitory concentration (IC50) is 6.78 µM.

As to `CCCCOc1ccc(-c2cc(NC(=O)c3cc(Br)c(Br)o3)c(C(=O)O)s2)cc1`, the concentration for half-maximal inhibition (IC50) in assay [1] is 23.3 µM.

Consider `O=C(Nc1ncccc1O)c1ccc2ncsc2c1`, for which, in assay [2], the inhibition of phage lysis is 0.85% (inactive).

In the case of `COc1ccc2nc(NC(=O)c3ccco3)sc2c1`, the inhibition of phage lysis in assay [2] was 0.81% (inactive).

As for `O=C(Nc1ccncc1)c1ccc2ncsc2c1`, in assay [1], the IC50 is 1.05 µM. The inhibition of phage lysis in assay [2] was 17.9% (inactive).

For the compound `CCOc1ccc(-c2cc(NC(=O)c3cccc(Cl)c3)c(C(=O)O)s2)cc1`, the IC50 in assay [1] is 64.9 µM.

Take `O=C(Nc1ccncc1F)c1ccc2ncsc2c1`: the IC50 in assay [1] was 18.6 µM.

As for `O=C(O)c1sc(-c2ccc(C(F)(F)F)cc2)cc1NC(=O)c1c(F)cccc1F`, the half-maximal inhibitory concentration (IC50) in assay [1] is 20.9 µM.

With `COc1cc(NC(=O)c2ccc3ncsc3c2)ccn1`, the IC50 in assay [1] is 7.75 µM.

Regarding `CCOc1ccc2nc(NC(=O)c3ccc(Br)s3)sc2c1`, the IC50 in assay [1] was 5.06 µM.

Turning to `CCCc1ccc(-c2cc(NC(=O)c3c(F)cc(F)cc3F)c(C(=O)O)s2)cc1`, the IC50 in assay [1] was 15.9 µM.

Take `O=C(NCCc1ccncc1)c1ccc2ncsc2c1`: the inhibition of phage lysis in assay [2] was 8.25% (inactive).

`O=C(O)c1sc(-c2ccc(OCCC(F)(F)F)cc2)cc1NC(=O)c1c(F)cccc1F`: the 50% inhibitory concentration (IC50) in assay [1] is 0.84 µM.

On to `Cc1ccc(-c2cc(NC(=O)c3ccc(Br)o3)c(C(=O)O)s2)cc1`, for which the concentration for half-maximal inhibition (IC50) in assay [1] was 11.3 µM.

Turning to `CCCCOc1ccc(-c2cc(NC(=O)c3ccc(Br)o3)c(C(=O)O)s2)cc1`, the IC50 in assay [1] was 0.85 µM.

With `O=C(O)c1sc(-c2ccc(OCCC(F)(F)F)cc2)cc1NC(=O)c1c(F)cc(F)cc1F`, the IC50 in assay [1] was 3.11 µM.

In the case of `O=C(Nc1cc(-c2ccccc2)sc1C(=O)O)c1ccc2c(c1)OCCO2`, in assay [1], the 50% inhibitory concentration (IC50) is 89.1 µM.

For `CCOc1ccc(-c2cc(NC(=O)c3ccc(Br)o3)c(C(=O)O)s2)cc1`, the IC50 in assay [1] was 4.85 µM.

Take `[N-]=[N+]=NCCOc1ccc(-c2cc(NC(=O)c3c(F)cccc3F)c(C(=O)O)s2)cc1`: the IC50 in assay [1] was 17.5 µM.

Regarding `CC1=NN2C(=N)/C(=C\c3ccc(SCc4ccco4)o3)C(=O)N=C2S1`, in assay [1], the 50% inhibitory concentration (IC50) was 37.9 µM.

On to `CCOc1ccc(-c2cc(NC(=O)c3c(F)cc(F)cc3F)c(C(=O)O)s2)cc1`, for which the IC50 in assay [1] was 20 µM.

Turning to `O=C(Nc1cc(-c2ccc(C(F)(F)F)cc2)sc1C(=O)O)c1ccc(Br)o1`, in assay [1], the concentration for half-maximal inhibition (IC50) is 9.74 µM.

As for `CC(C)c1ccc(-c2cc(NC(=O)c3cccc(F)c3)c(C(=O)O)s2)cc1`, in assay [1], the IC50 is 18.4 µM.

For the compound `O=C(Nc1cc(-c2ccc(OCC(F)(F)F)cc2)sc1C(=O)O)c1ccc(Br)o1`, in assay [1], the half-maximal inhibitory concentration (IC50) is 4.9 µM.

Regarding `O=C(O)c1sc(-c2ccc(OCCCC(F)(F)F)cc2)cc1NC(=O)c1c(F)cc(F)cc1F`, in assay [1], the half-inhibitory concentration (IC50) was 5.53 µM.

For the compound `O=C(Nc1cc(-c2ccc(OCCC(F)(F)F)cc2)sc1C(=O)O)c1ccc(Br)o1`, the IC50 in assay [1] was 0.84 µM.

In the case of `O=C(O)c1sc(-c2ccc(OCC(F)(F)F)cc2)cc1NC(=O)c1c(F)cccc1F`, the IC50 in assay [1] was 2.86 µM.

Take `CC(C)(C)c1ccc(-c2cc(NC(=O)c3c(F)cccc3F)c(C(=O)O)s2)cc1`: the IC50 in assay [1] is 6.99 µM.

`O=C(ONc1ccc(N=NC(=O)c2ccccc2O)cc1)c1ccccc1`: in assay [1], the 50% inhibitory concentration (IC50) is 2.01 µM.

Take `O=C(NCc1ccncc1)c1ccc2ncsc2c1`: the inhibition of phage lysis in assay [2] was -2.06% (inactive).

For `CCCc1ccc(-c2cc(NC(=O)c3ccc(Br)o3)c(C(=O)O)s2)cc1`, the IC50 in assay [1] is 1.43 µM.

For `CC1(C(=O)O)CCC(C(=O)Nc2ccc3ccccc3c2)C1(C)C` (configuration not stated), the half-inhibitory concentration (IC50) in assay [1] was 43.9 µM.

Consider `O=C(Nc1cc(-c2ccccc2)sc1C(=O)O)c1cccs1`, for which the half-inhibitory concentration (IC50) in assay [1] is 68.1 µM.

Consider `O=C(Nc1cc(-c2ccc(OCCCC(F)(F)F)cc2)sc1C(=O)O)c1ccc(Br)o1`, for which, in assay [1], the 50% inhibitory concentration (IC50) was 1.78 µM.

Turning to `CC(C)c1ccc(-c2cc(NC(=O)c3cc4ccccc4o3)c(C(=O)O)s2)cc1`, in assay [1], the concentration for half-maximal inhibition (IC50) was 23.6 µM.

With `COc1ccc2nc(NC(=O)c3cccs3)sc2c1`, the inhibition of phage lysis in assay [2] is 24% (inactive).

For the compound `O=C(O)c1sc(-c2ccc(OC(F)(F)F)cc2)cc1NC(=O)c1c(F)cccc1F`, the IC50 in assay [1] was 9.77 µM.

For the compound `O=C(NCc1cc([N+](=O)[O-])ccc1O)c1cccnc1Sc1ccccc1Cl`, the IC50 in assay [1] is 14.8 µM.

Consider `O=C(Nc1cc(-c2ccc(OC(F)(F)F)cc2)sc1C(=O)O)c1ccc(Br)o1`, for which the IC50 in assay [1] was 4.6 µM.

As to `O=C(O)c1sc(-c2ccc(OCCCC(F)(F)F)cc2)cc1NC(=O)c1c(F)cccc1F`, the IC50 in assay [1] was 10.3 µM.

Turning to `O=C(Nc1cc(-c2ccccc2)sc1C(=O)O)c1cccc(Cl)c1`, the half-inhibitory concentration (IC50) in assay [1] is 85.5 µM.

Regarding `COc1ccc(-c2cc(NC(=O)c3ccc(Br)o3)c(C(=O)O)s2)cc1`, the half-inhibitory concentration (IC50) in assay [1] is 8.75 µM.

Turning to `CCOc1ccc(-c2cc(NC(=O)c3c(F)cccc3C(F)(F)F)c(C(=O)O)s2)cc1`, the half-inhibitory concentration (IC50) in assay [1] was 52.6 µM.

As for `CCCOc1ccc(-c2cc(NC(=O)c3c(F)cc(F)cc3F)c(C(=O)O)s2)cc1`, the half-maximal inhibitory concentration (IC50) in assay [1] is 8.06 µM.

In the case of `O=C(O)c1sc(-c2ccc(OCC(F)(F)F)cc2)cc1NC(=O)c1c(F)cc(F)cc1F`, in assay [1], the IC50 was 94.9 µM.
